# Experimental data from different studies.
# MRGPRX2: Mas-related G-protein coupled receptor member X2 (MRGPRX2, Homo sapiens, UniProt Q96LB1)
# CYP17A1: Steroid 17-alpha-hydroxylase/17,20 lyase (CYP17A1, Homo sapiens, UniProt P05093)
SMILES,target,test,conditions,quantity,result
Cc1c(Cc2cccc(N(C)S(=O)(=O)CCCN3CCN(c4ccc(Nc5c(C(N)=O)cnc6ccc(-c7cnc8ccccc8c7)cc56)cc4C(F)(F)F)CC3)c2)c(=O)oc2cc(OC(=O)N(C)C)ccc12,"Dual specificity mitogen-activated protein kinase kinase 1 (MAP2K1, Homo sapiens, UniProt Q02750)","enzyme activity, inhibitor, mobility shift",,IC50,4970 nM
Cc1cc2c(cc1Br)NC(=O)/C2=N/N=C1/C(=O)Nc2cc(Br)c(C)cc21,"Glycogen synthase kinase-3 beta (GSK3B, Homo sapiens, UniProt P49841)","enzyme activity, inhibitor",,IC50,~0.03 nM
CC[C@H](C)[C@H](NC(=O)[C@@H]1CCCN1C(C)=O)C(=O)N[C@@H](CCC(=O)O)C(=O)N[C@H](C(=O)N[C@@H](CS)C(=O)N[C@@H](CCSC)C(=O)N[C@@H](Cc1ccc(O)cc1)C(=O)N[C@@H](CCCNC(=N)N)C(=O)N[C@@H](CCC(=O)O)C(=O)N1CCC[C@H]1C(N)=O)C(C)C,MRGPRX2,"calcium signal, agonist",,EC50,> 20000 nM
COc1cc(C(=O)N2CC[C@@H](O)[C@@H](N)C2)cc2nc(-c3cc4ccccc4n3CC3CC3)n(C)c12,"Vasopressin V1a receptor (AVPR1A, Homo sapiens, UniProt P37288)","calcium signal, antagonist, fluorescence",,IC50,25100 nM
CC(=O)C1=CC[C@H]2[C@@H]3CCC4=CC(=O)CC[C@]4(C)[C@H]3CC[C@]12C,CYP17A1,"binding, absorbance",,Kd,540 nM
CCCc1cc(C)[nH]c(=O)c1CNC(=O)c1cc(-c2ccc(N3CCN(CCCCc4cn(CCN5C(=O)\C(=C/C=C/C=C6/N(CCC(=O)OCOC(C)=O)c7ccc(C(=O)OCOC(C)=O)cc7C6(C)C)C(=O)N(CC)C5=O)nn4)CC3)nc2)cc2c1cnn2C(C)C,"Histone-lysine N-methyltransferase EZH2 (EZH2, Homo sapiens, UniProt Q15910)","enzyme activity, inhibitor, radiometric",,IC50,21 nM
CC(C)C[C@H](NC(=O)[C@H](Cc1ccccc1)NC(=O)c1cnccn1)B(O)O,"Cathepsin G (CTSG, Homo sapiens, UniProt P08311)","enzyme activity, inhibitor",,IC50,36000 nM
C/C=C1\NC(=O)[C@H](C)NC(=O)[C@@H](NC(=O)[C@@H](Cc2ccc(O)cc2)NC(=O)[C@@H](NC(=O)/C(C)=C/C)C(C)C)[C@@H](C)OC(=O)[C@H](CC[S+](C)[O-])NC(=O)[C@@H](CCC(=O)O)NC1=O (stereo partly drawn),"Chymotrypsin-like elastase family member 1 (CELA1, Sus scrofa, UniProt P00772)","enzyme activity, inhibitor, absorbance",,IC50,7280 nM
C[C@@H](O)[C@@H]1NC(=O)[C@H](CCCCN)NC(=O)[C@H](Cc2c[nH]c3ccccc23)NC(=O)[C@H](Cc2ccccc2)NC(=O)[C@H](Cc2ccccc2)NC(=O)[C@H](CC(N)=O)NC(=O)[C@H](CCCCN)NC(=O)[C@@H](NC(=O)[C@@H]2CCCN2)CSSC[C@@H](C(=O)N[C@@H](CCCCN)C(=O)O)NC(=O)[C@H](CO)NC(=O)[C@H](CO)NC(=O)[C@H](Cc2ccccc2)NC1=O,MRGPRX2,"calcium signal, agonist",,EC50,79.4 nM
CC(C)=CCc1c(O)cc2c(c1O)C(=O)C[C@@H](c1ccc(O)cc1)O2,"Cytochrome P450 1A1 (CYP1A1, Homo sapiens, UniProt P04798)","enzyme activity, inhibitor, fluorescence","15 min, pH 7.4",Ki,590 nM
NC(=O)[C@@H]1CCCN1C(=O)[C@H](CCC(=O)O)NC(=O)[C@@H]1CCC(=O)N1,MRGPRX2,"calcium signal, agonist",,EC50,> 20000 nM
CC(=O)[C@H]1CC[C@H]2[C@@H]3CCC4=CC(=O)CC[C@]4(C)[C@H]3CC[C@]12C,CYP17A1,"binding, absorbance",,Kd,740 nM
Nc1ncc(-c2nc(N3CCOCC3)nc(N3CCOCC3)n2)c(C(F)F)n1,"Phosphatidylinositol 4,5-bisphosphate 3-kinase catalytic subunit alpha isoform (PIK3CA, Homo sapiens, UniProt P42336)","ligand displacement, TR-FRET",,IC50,21.9 nM
C/C(=C\[N+](=O)[O-])c1ccccc1,"OYE1 (Saccharomyces pastorianus, UniProt Q02899)","binding, absorbance",,Kd,170000 nM
COC(=O)Nc1nc2cc(C(=O)c3ccc(F)cc3)ccc2[nH]1,"Vascular endothelial growth factor receptor 2 (KDR, Homo sapiens, UniProt P35968)","enzyme activity, inhibitor, TR-FRET",,IC50,470 nM
